In ChEMBL document CHEMBL1139471, “Antitumor polycyclic acridines. 17. Synthesis and pharmaceutical profiles of pentacyclic acridinium salts designed to destabilize telomeric integrity” (J Med Chem, 2005):

How the values were obtained:
[1] = Inhibition of telomerase by TRAP assay; design: species or system Homo sapiens
[2] = Growth inhibition of NCI60 cell panel; format: functional; details: Homo sapiens
Summary of the method: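 NCI 60 human tumor cell panel with a 2-day drug exposure; mean GI50 reported.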

[3] = Selectivity index, ratio of mean GI50 for NCI60 cell panel to IC50 for telomerase; format: functional, Homo sapiens
Summary of the method: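 Selectivity index calculated as mean GI50 (NCI 60 panel, 2-day exposure) divided by the telomerase IC50 from the TRAP assay.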

[4] = Aqueous solubility at 25 degC; format: physicochemical; details: water
[5] = Stability in RPMI tissue culture medium at 37 degC after 72 hrs; format: ADME
Summary of the method: (§1)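 Drug at 10 μM in RPMI containing 10% FBS without cells, held at 37 °C up to 72 h. Monitored by absorbance at λmax and spectrum shape, and by HPLC of aliquots for loss of parent and appearance of new peaks. LC-MS run on the 72 h sample.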

[6] = Metabolic stability in Sprague-Dawley rat liver microsomes assessed as drug remaining after 4 hrs
[7] = system: A549; assay: Stability in RPMI tissue culture medium at 37 degC incubated with human A549 cells at 0.5 uM after 72 hrs; format: ADME, cell-based; details: a549, 72 h
Summary of the method: (§2)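 A549 or MCF-7 cells seeded at 5 × 10^5 per flask and attached overnight in RPMI with 10% serum at 37 °C. Medium then replaced with medium containing 0.5 μM drug. Medium sampled in triplicate at 0, 24, 48 and 72 h, deproteinized with acetonitrile. Isocratic C18 HPLC, fluorescence detection ex 483/em 543 nm. Drug peak height given as % of time zero; mean and SD of two flasks.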

[8] = Stability in RPMI tissue culture medium at 37 degC at 10 uM after 72 hrs; format: ADME; summary of the method: as §1
[9] = system: Liver microsomes; assay: Metabolic stability in Sprague-Dawley rat liver microsomes at 2 uM after 4 hrs; format: ADME, Microsome
Summary of the method: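 Pooled male Sprague-Dawley rat liver microsomes (0.5 mg/mL protein) in 100 mM potassium phosphate pH 7.4 with 5 mM MgCl2 and 1 mM NADPH. Drug at 2 μM final, diluted from a DMSO stock, incubated 4 h at 37 °C. Stopped with cold acetonitrile, then reverse-phase C18 HPLC of the parent peak. Controls: P450-null human lymphoblast microsomes for protein binding; DF 203 for microsomal activity.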

[10] = Stability in RPMI tissue culture medium at 37 degC incubated with human MCF7 cells at 0.5 uM after 72 hrs; format: ADME, cell-based; details: read-out: Stability; summary of the method: as §2

Row | SMILES | IC50 [1] [µM] | GI50 [2] [µM] | Selectivity index [3] | other results
1 | CC(=O)OCCCc1cc2c3c([n+](C)c4ccc(/C=C/C(=O)N5CCOCC5)cc4c3c1)-c1ccccc1N2C.[I-] | 0.38 | 27.5 | 72.4 | Activity [7]: Not Active; Activity [8]: Not Active
2 | COc1cc2c3c([n+](C)c4ccccc4c3c1)-c1ccc(/C=C/C(=O)N3CCN(C(C)=O)CC3)cc1N2C |  | 93.3 |  | 
3 | COC(=O)/C=C/c1ccc2c(c1)c1cccc3c1c([n+]2C)-c1ccccc1N3C | 0.2 |  |  | 
4 | CN1c2ccccc2-c2c3c1cc(/C=C/C(=O)N1CCOCC1)cc3c1cc(Cl)ccc1[n+]2C |  | 12 |  | 
5 | CN1c2ccccc2-c2c3c1cccc3c1cc(/C=C/C(=O)N3CCOCC3)ccc1[n+]2C.[I-] | 0.37 | 68 | 183 | solubility [4]: 1000 µM; Stability [5]: Stable; Activity [9]: 66%
6 | CC(=O)OCCCc1ccc2c(c1)N(C)c1cc(CCCOC(C)=O)cc3c1c-2[n+](C)c1ccccc31.[I-] | 2.3 | 3.31 | 1.45 | 
7 | COC(=O)CCc1ccc2c(c1)c1cccc3c1c([n+]2C)-c1ccccc1N3C | 3.02 |  |  | 
8 | COc1cc2c3c([n+](C)c4ccc(/C=C/C(=O)N5CCOCC5)cc4c3c1)-c1ccccc1N2C |  | 9.33 |  | 
9 | CC(=O)Nc1ccc2c3cccc4c3c([n+](C)c2c1)-c1ccccc1N4C.[I-] | 0.38 | 12 | 31.6 | Stability [5]: Stable; remaining at 72 h, 0.5 µM [10]: 43%; remaining at 4 h [6]: 69%

Second part, led by results:

Row | IC50 [1] [µM] | SMILES | GI50 [2] [µM] | Selectivity index [3] | other results
10 | 0.38 | CN1c2ccccc2-c2c3c1cccc3c1ccccc1[n+]2C.[I-] | 1.29 | 3.4 | 
11 | 0.33 | COS(=O)(=O)[O-].Cc1cc2c3c([n+](C)c4ccc(F)cc4c3c1)-c1cc(F)ccc1N2C | 13.2 | 40 | solubility [4]: 5000 µM; Stability [5]: Stable; remaining at 4 h [6]: 81%
12 | 0.25 | COS(=O)(=O)[O-].Cc1ccc2c(c1)-c1c3c(cc(C)cc3c3cc(C)ccc3[n+]1C)N2C | 0.41 | 1.8 | 
13 | 2.18 | COc1cc2c3c([n+](C)c4ccccc4c3c1)-c1ccc(/C=C/C(=O)N3CCOCC3)cc1N2C.[I-] | 43.7 | 2 | 
14 | 3.22 | CC(=O)OCCCc1cc2c3c([n+](C)c4ccc(CCCOC(C)=O)cc4c3c1)-c1ccccc1N2C.[I-] | 3.8 | 1.2 | 
15 | > 1 | COC(=O)/C=C/c1ccc2c(c1)N(C)c1cc(OC)cc3c1c-2[n+](C)c1ccccc31 | 4.58 |  | 
